Assay results pooled from the literature.
Protocols differ between the studies behind these lines.
Target: Testis-specific serine/threonine-protein kinase 1 (TSSK1B, Homo sapiens, UniProt Q9BXA7)
Residues used in one study (Q9BXA7 1-367): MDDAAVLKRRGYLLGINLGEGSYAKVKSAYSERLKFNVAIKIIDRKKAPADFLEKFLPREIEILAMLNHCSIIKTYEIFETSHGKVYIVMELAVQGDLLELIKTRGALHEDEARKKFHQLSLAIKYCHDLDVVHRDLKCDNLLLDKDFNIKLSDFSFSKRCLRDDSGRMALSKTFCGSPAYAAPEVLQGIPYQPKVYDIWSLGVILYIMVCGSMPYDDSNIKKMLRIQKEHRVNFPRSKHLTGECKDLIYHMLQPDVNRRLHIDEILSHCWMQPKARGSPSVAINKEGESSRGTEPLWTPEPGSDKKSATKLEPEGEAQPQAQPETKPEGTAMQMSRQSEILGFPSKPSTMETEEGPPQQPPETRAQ

CN1CC(Oc2cnc(C#N)cc2-c2ccn3nc(NC(=O)C4CC4)cc3c2)C1 — inhibition (enzyme activity; inhibitor; 1 µM): 9%
Cc1cnc(NC2CCOCC2)nc1-n1cnc(C(=O)NC(CN)c2cc(F)cc(Cl)c2)c1 (centres unmarked) — remaining activity (enzyme activity; inhibitor; radiometric; 1 µM): 55%
COc1cc(Nc2cnc(C#N)c(O[C@H](C)CN(C)C)n2)ncc1-c1cnn(C)c1 — remaining activity (enzyme activity; inhibitor; radiometric; 1 µM): 72%
CS(=O)(=O)N1CCCC(NC(=O)[C@H](CCC2CCCCC2)NC(=O)c2ccc(CNC(=O)c3cnc4ccccn34)cc2)C1 (some centres unmarked) — remaining binding (cell-free assay; competition with immobilised ligand; 0.1 µM): 94%
CCCS(=O)(=O)Nc1ccc(F)c(C(=O)c2c[nH]c3ncc(-c4ccc(Cl)cc4)cc23)c1F — inhibition (enzyme activity; inhibitor; 1 µM): < 10%
CCN(CC)CCNC(=O)c1c(C)[nH]c(/C=C2\C(=O)Nc3ccc(F)cc32)c1C — inhibition (enzyme activity; inhibitor; 10 µM): 20%
COc1cc(-c2cn(C3CCc4c(F)cccc4N(CC(F)(F)F)C3=O)nn2)ccc1-n1cnc(C)c1 (centres unmarked) — remaining binding (cell-free assay; competition with immobilised ligand; 1 µM): 100%
CCN(CC)c1ccc(C2=NNC(=O)CC2C)cc1[N+](=O)[O-] (centres unmarked) — remaining activity (enzyme activity; inhibitor; 10 µM): 96%
Cc1ccc(Nc2nccc(N(C)c3ccc4c(C)n(C)nc4c3)n2)cc1S(N)(=O)=O — inhibition (enzyme activity; inhibitor; 10 µM): 1%
COc1ccc2c(O[C@@H]3C[C@H]4C(=O)N[C@]5(C(=O)O)CC5/C=C\CCCCC[C@H](NC(=O)OC5CCCC5)C(=O)N4C3)cc(-c3csc(NC(=O)C(C)C)n3)nc2c1C (some centres unmarked) — remaining binding (cell-free assay; competition with immobilised ligand; 1 µM): 70%
CN(C)C1CCN(CC#Cc2nn(C3CCCC3)c3nc(NCc4ccccc4)ncc23)C1 (centres unmarked) — inhibition (enzyme activity; inhibitor; FRET; 0.1 µM): 4%
O=S(=O)(NC1CCC(c2cc(F)ccc2F)(S(=O)(=O)c2ccc(Cl)cc2)CC1)C(F)(F)F (centres unmarked) — remaining binding (cell-free assay; competition with immobilised ligand; 1 µM): 100%
CC(C)(C)c1nc(-c2cccc(NS(=O)(=O)c3c(F)cccc3F)c2F)c(-c2ccnc(N)n2)s1 — remaining activity (enzyme activity; inhibitor; radiometric; 1 µM): 84%
O=C1Nc2ccc(Cl)cc2C1=Cc1cc(Cl)c(O)c(Cl)c1 — remaining signal (cell-free assay; 0.5 µM): 88.2%
C[C@H](c1cccc(C#N)c1)n1cc(Cl)cc(C(N)=O)c1=N — remaining binding (cell-free assay; competition with immobilised ligand; 1 µM): 96%
O=C(Nc1cnn(-c2csc(C(=O)NC3COC3)c2)c1)Nc1ccccc1Cl — remaining activity (enzyme activity; inhibitor; 5 µM): 102%
Cc1c(NC(=O)c2cc(C(N)=O)nc3cc(F)ccc23)c(C(F)(F)F)nn1Cc1ccc(C(C)(C)C)cc1 — remaining binding (cell-free assay; competition with immobilised ligand; 1 µM): 100%
COc1cc2ncnc(Nc3ccc(Oc4ccccc4)cc3C)c2cc1OC — inhibition (enzyme activity; inhibitor; 1 µM): 2%
Cc1ccc(NC(=O)c2ccc(CN3CCN(C)CC3)cc2)cc1Nc1nc(-c2cccnc2)cs1 — remaining signal (cell-free assay; 0.5 µM): 100%
CNC(=O)c1cc(Oc2ccc(NC(=O)Nc3ccc(Cl)c(C(F)(F)F)c3)cc2)ccn1 — inhibition (enzyme activity; inhibitor; 0.3 µM): -6%
CCOc1cc(-c2nncn2C)ccc1Nc1ncc2cc(C)nc(NCC(C)(C)C)c2n1 — inhibition (enzyme activity; inhibitor; FRET; 1 µM): < 15%
CN(C)C(=O)Cn1cc(-c2nc(C3(c4ccc(-c5cnc(N)nc5)cc4)CC3)no2)cn1 — remaining binding (cell-free assay; competition with immobilised ligand; 1 µM): 100%
COc1cc(Cl)c(C(=O)N[C@@H](CN[C@H]2CC[C@@H](N)CC2)Cc2ccc(C#N)cc2)cc1-c1ccc(CN[C@H](C)c2ccc(C)cc2)o1 — remaining activity (enzyme activity; inhibitor; 1 µM): 101%
